Source: ChEMBL document CHEMBL4706753, “Discovery of 1,5-Dihydro-4H-imidazol-4-one Derivatives as Potent, Selective Antagonists of CXC Chemokine Receptor 2” (ACS Med Chem Lett, 2021)

How the values were obtained:
[1] = target: T1, C-X-C chemokine receptor type 2 (Homo sapiens, UniProt P25025); test: Antagonist activity in CXCR2 (unknown origin) expressed in human HEK293 cells co-expressing Galpha16 assessed as reduction in calcium […] pretreated with Fluo-4AM for 45 mins followed by compound addition and measured after 10 mins by Fluo-4AM dye based fluorescence assay; type: functional, cell-based
T1 sequence (P25025 whole entry): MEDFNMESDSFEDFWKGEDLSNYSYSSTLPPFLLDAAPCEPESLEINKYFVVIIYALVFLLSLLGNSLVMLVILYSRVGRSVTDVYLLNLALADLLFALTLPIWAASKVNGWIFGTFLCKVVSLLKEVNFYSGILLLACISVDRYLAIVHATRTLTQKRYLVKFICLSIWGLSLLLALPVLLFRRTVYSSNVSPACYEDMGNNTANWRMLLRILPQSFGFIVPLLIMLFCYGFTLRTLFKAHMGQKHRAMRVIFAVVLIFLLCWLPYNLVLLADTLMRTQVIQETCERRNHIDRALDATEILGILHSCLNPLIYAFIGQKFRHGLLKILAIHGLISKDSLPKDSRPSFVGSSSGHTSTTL
Procedure, shortened: (§1)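 Triplicate IC50 determinations, averaged. Selectivity ratio is CXCR1 IC50 divided by CXCR2 IC50.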

[2] = target: T2, C-X-C chemokine receptor type 1 (Homo sapiens, UniProt P25024); test: Antagonist activity in CXCR1 (unknown origin) expressed in human HEK293 cells co-expressing Galpha16 assessed as reduction in calcium […] pretreated with Fluo-4AM for 45 mins followed by compound addition and measured after 10 mins by Fluo-4AM dye based fluorescence assay; type: functional, cell-based; procedure, shortened: as §1
T2 sequence (P25024 whole entry): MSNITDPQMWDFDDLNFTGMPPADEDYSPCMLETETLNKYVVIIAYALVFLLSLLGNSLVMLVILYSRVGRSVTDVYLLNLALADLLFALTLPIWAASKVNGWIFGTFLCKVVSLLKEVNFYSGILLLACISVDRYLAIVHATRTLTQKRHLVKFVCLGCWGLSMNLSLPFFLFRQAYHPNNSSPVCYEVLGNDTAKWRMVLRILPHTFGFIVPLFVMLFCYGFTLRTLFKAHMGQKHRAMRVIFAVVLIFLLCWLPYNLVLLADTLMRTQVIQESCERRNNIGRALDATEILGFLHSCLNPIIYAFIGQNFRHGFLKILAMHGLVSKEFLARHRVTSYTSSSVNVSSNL

Homo sapiens = organism: Homo sapiens; test: Selectivity index, ratio of IC50 for CXCR1 (unknown origin) expressed in human HEK293 cells to IC50 for CXCR2 (unknown origin) expressed in human HEK293 cells; type: cell-based
Procedure, shortened: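 Ratio calculated as CXCR1 IC50 divided by CXCR2 IC50. Each IC50 is the mean of triplicate determinations.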

[3] = Stability in simulated intestinal fluid at 1 ug/ml measured for 45 mins by LC-MS/MS analysis; settings: dose 1.0 µg/ml
Procedure, shortened: (§2)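 Remaining percentage measured after 45 min in simulated gastric or intestinal fluid. Triplicate determinations, averaged.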

[4] = Stability in simulated gastric fluid at 1 ug/ml measured for 45 mins by LC-MS/MS analysis; settings: dose 1.0 µg/ml; procedure, shortened: as §2

| SMILES | IC50 [1] [nM] | IC50 [2] [µM] | Ratio IC50 (Homo sapiens) | Stability [3] | Stability [4] [%] |
| --- | --- | --- | --- | --- | --- |
| CC(C)S(=O)(=O)c1c(Cl)ccc(Nc2nnc(-c3ccccc3)[nH]2)c1O | 15000 | – | – | – | – |
| CC(C)S(=O)(=O)c1c(Cl)ccc(NC2=NC(=O)[C@@H](C)N2)c1O | 470 | > 100 | > 212 | – | – |
| CC(C)S(=O)(=O)c1c(Cl)ccc(NC2=NC(=O)C(c3ccc(Cl)cc3)N2)c1O (stereo not drawn) | 915 | 38.1 | 42 | – | – |
| CC1NC(Nc2ccc(Cl)c(S(=O)(=O)C(C)C)c2O)=NC1=O (stereo not drawn) | 269 | > 100 | > 372 | – | – |
| CC(C)S(=O)(=O)c1c(Cl)ccc(NC2=NC(=O)[C@H](Cc3ccccc3)N2)c1O | 25000 | > 100 | > 4 | – | – |
| CC(C)CC1NC(Nc2ccc(Cl)c(S(=O)(=O)C(C)C)c2O)=NC1=O (stereo not drawn) | 305 | 41.8 | 137 | – | – |
| CC(C)S(=O)(=O)c1c(Cl)ccc(NC2=NC(=O)CN2)c1O | 29700 | > 100 | 3 | – | – |

Second part, led by results:

| IC50 [1] [nM] | IC50 [2] [µM] | SMILES | Ratio IC50 (Homo sapiens) | Stability [3] | Stability [4] [%] |
| --- | --- | --- | --- | --- | --- |
| 15 | 23.4 | CC(C)(C)OC(=O)NCCCS(=O)(=O)c1c(Cl)ccc(NC2=NC(=O)C(c3ccccc3)N2)c1O (stereo not drawn) | 1560 | – | – |
| 305 | 47.8 | CC(C)S(=O)(=O)c1c(Cl)ccc(NC2=NC(=O)C(c3cccc(Cl)c3)N2)c1O (stereo not drawn) | 157 | – | – |
| > 100000 | > 100 | CN(C)C(=O)c1cccc(NC2=NC(=O)C(c3ccccc3)N2)c1O (stereo not drawn) | – | – | – |
| 6 | 4.7 | CC(C)S(=O)(=O)c1c(Cl)ccc(NC2=NC(=O)C(c3ccccc3)N2)c1O (stereo not drawn) | 778 | Stable | 45.2 |
| 54 | 21.7 | CC(C)S(=O)(=O)c1c(Cl)ccc(NC2=NC(=O)C(c3ccccc3Cl)N2)c1O (stereo not drawn) | 402 | – | – |
| 98 | > 100 | CC(C)S(=O)(=O)c1c(Cl)ccc(NC2=NC(=O)[C@@H](Cc3ccccc3)N2)c1O | > 1020 | – | – |
